# p47phox inh = p47phox (human) inhibition. P14598. p47phox/p22phox peptide binding, fluorescence polarization, 2 h. inhibition, % at 24.7 µM. 0.53% of 220,000 active. AID 1274;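 active means inhibition above about 30%, limit read from the data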;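 further: 0% = p47phox with labelled peptide and 100% = labelled peptide alone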
# Target sequence (P14598 whole entry, looked up): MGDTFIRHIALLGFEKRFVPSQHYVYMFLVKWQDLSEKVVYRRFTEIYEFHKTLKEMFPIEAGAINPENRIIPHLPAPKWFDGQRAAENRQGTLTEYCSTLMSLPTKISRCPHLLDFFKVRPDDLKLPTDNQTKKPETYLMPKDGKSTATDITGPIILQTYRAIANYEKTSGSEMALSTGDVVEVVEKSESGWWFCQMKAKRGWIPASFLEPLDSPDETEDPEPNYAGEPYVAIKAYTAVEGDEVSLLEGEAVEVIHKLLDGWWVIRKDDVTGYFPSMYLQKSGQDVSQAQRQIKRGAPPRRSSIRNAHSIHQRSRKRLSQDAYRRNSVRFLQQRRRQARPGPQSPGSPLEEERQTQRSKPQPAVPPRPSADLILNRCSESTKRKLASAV
# Arbovirus anti = antivirals against arbovirus infection; arbovirus infection cell-based antiviral screen; inhibition, % at 10 µM; 0.37% of 200,000 active; AID 1251; in the data active means inhibition above about 30%
# Calb biofilm kill = mixtures killing C. albicans biofilm; 0.02% of 120,000 active; AID 1242; inhibition, % at 7.6 µM; C. albicans biofilm persisters + clotrimazole, fluorescence viability; primary screen in compound mixtures of four per well;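 further: compounds exposed to preformed 24 h biofilms for 48 h; 0% = untreated biofilm control and 100% = clotrimazole plus chlorhexidine kill blank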
#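 System: C. albicans CAF4-2 wild-type biofilms; Medium: RPMI/MOPS medium, pH 7.0; Reagent: Clotrimazole, 50 µg/mL; Times: biofilm formation 24 h, compound exposure 48 h, 37 °C; Detection: 2-h Alamar Blue fluorescence, 535/590 nm excitation/emission; Evaluation: percent inhibition of biofilm viability.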
# RAM inhibit = yeast RAM network inhibition. AID 868. S. cerevisiae dse1pr::URA3 reporter, 5-FOA growth OD615, 2 d; analog-sensitive cbk1-as2 kinase mutant strain. inhibition, % at 50 µM. 1.8% of 190,000 active;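 active means inhibition above a set limit, 3 SD over mean compound inhibition, cut at about 8.4% in these data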;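 further: 0% = DMSO-only wells with no growth and 100% = 10 µM 1-NA-PP1 full growth; inhibition rescues growth on 5-FOA so higher OD means more RAM inhibition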
# Hck-Nef inh = inhibitors of human Hck kinase activated by Nef | Recombinant Hck-YEEI plus Nef, Z-Lyte FRET kinase assay | inhibition, % at 20 µM | 0.68% of 220,000 active | AID 463187;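 active means Hck-Nef kinase inhibition above about 50%, limit read from the data; inactive means inhibition below that limit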;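 further: 0% = DMSO with Hck plus Nef and 100% = Hck alone without Nef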
# WT yeast gro inh = growth inhibition of WT yeast, mitochondrial fusion screen; mitochondrial fusion phenotypic screen, WT strain; AID 1362; inhibition, % at 10 µM; 2.1% of 190,000 active; in the data active means inhibition above about 58%; tested in S. cerevisiae
# RAM 5-FOA = RAM network inhibition, efflux-deficient strain; S. cerevisiae efflux-deficient reporter strain, 5-FOA growth OD615, 2 days; max inhibition, %; 1,200 tested, under 10 active; AID 1305; shares compounds with RAM inhibit; call rule not given here;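 further: plate controls were vehicle for no effect and reference inhibitor for full effect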
# * = called active by the depositor; / = not tested or not shown. In the library only some 4.6% were active in any assay of this set; here they are far more common.
SMILES,p47phox inh,Arbovirus anti,Calb biofilm kill,RAM inhibit,Hck-Nef inh,WT yeast gro inh,RAM 5-FOA
CCOc1ccc(S(=O)(=O)Nc2nc3ccc(OC)cc3s2)cc1,9.2,1.1,/,12.2*,2.6,-7.8,2.6
O=c1c2ccccc2nc(SCc2cccc(F)c2)n1-c1cccc(S(=O)(=O)N2CCCC2)c1,-34.6,6.2,13.9,12.7*,-1.8,6.5,1.9
O=c1oc(Nc2cccc(Cl)c2)nc2ccccc12,-4.3,-1.2,14.3,0.4,-6.7,2.7,/
COc1cccc(C(=O)NC(=S)NCc2ccco2)c1,-12.0,9.0,9.0,-1.4,5.5,28.5,/
N#Cc1c(N)nc(SCc2ccccn2)c(C#N)c1-c1cccs1,-22.8,-12.5,/,12.1*,0.4,2.5,4.1
COc1ccc(CCNC(=O)c2ccc(-c3ccc([N+](=O)[O-])cc3)o2)cc1OC,-12.3,4.0,10.9,11.4*,1.2,-10.8,1.7
O=C(CN(Cc1ccccc1F)S(=O)(=O)c1ccc(Cl)cc1)NCCC1=CCCCC1,-15.3,-11.0,/,12.2*,-0.7,6.2,1.5
COc1ccccc1Nc1nc2ccc(C)cc2cc1C#N,-5.3,-1.8,/,4.8,2.1,3.2,/
CC(C)=CCc1c2c(c3occ(-c4ccc(O)cc4)c(=O)c3c1O)C=CC(C)(C)O2,-21.7,-27.2,29.9,16.7*,16.9,53.7,4.5
CCOc1ccc(C(=O)c2cc([N+](=O)[O-])ccc2Cl)cc1,0.2,-9.9,/,/,0.0,8.2,/
O=C(NC(Cc1c[nH]c2ccccc12)C(=O)O)c1ccccc1 (centres undefined),-16.0,0.2,/,-1.3,-2.9,-45.0,/
CCOc1ccc2nc(NC(=O)CSc3nc(-c4ccccc4)c(C#N)c(=O)[nH]3)sc2c1,-49.6,61.5*,10.8,14.1*,35.6,5.1,4.2
COc1ccc(OC)c(-c2csc(NC(=O)CSc3ccccc3)n2)c1,-44.4,-2.4,8.1,11.4*,2.3,43.6,4.1
O=C(/C=C/c1ccc(-c2ccccc2[N+](=O)[O-])o1)c1ccccc1,-6.7,-11.1,13.1,15.8*,2.6,40.7,3.9
Cc1ccc(S(=O)(=O)n2nc(-c3ccc(Cl)cc3)nc2NCc2ccco2)cc1,-22.9,-18.4,/,15.2*,-0.3,27.5,4.5
CCN(CC)CCCN1C(=O)CSC1c1ccc([N+](=O)[O-])cc1 (centres undefined),4.9,2.9,22.9,1.5,20.1,-5.0,/
Cc1ccc(N=c2oc3cc(O)ccc3cc2C(N)=O)cc1,-3.4,-7.2,/,27.2*,45.9,-5.1,0.9
COc1ccc(OC)c(-c2cc(C(=O)N3CCc4ccccc4C3)no2)c1,-12.6,2.5,/,11.9*,1.1,61.5*,1.6
COc1ccc(C(=O)N2CCN(Cc3nc(CC4CC4)no3)CC2)cc1,1.6,4.5,12.6,0.0,1.9,5.2,/
CCOc1cc(S(=O)(=O)Nc2ccc(CC)cc2)ccc1Cl,-5.5,-35.9,/,14.3*,-1.3,25.0,0.8
O=C(/C=C/c1ccc(Br)cc1)N1CCN(c2cccc(C(F)(F)F)c2)CC1,-3.7,-16.8,18.6,12.4*,1.2,42.1,3.1
COCCN1C(=O)C(O)=C(C(=O)c2ccco2)C1c1cccc(Oc2ccccc2)c1 (centres undefined),-12.3,-11.8,/,5.8,0.4,7.1,/
O=C(Oc1ccccc1/C=C\C(=O)c1cc2ccccc2o1)c1ccccc1,-23.2,-37.3,12.8,8.2,3.9,34.3,/
CCN(CC)S(=O)(=O)c1ccc(OC)c(NC(=O)CSc2cc(C)ccc2C)c1,-44.0,3.2,13.0,15.2*,0.8,29.2,3.0
CC(=O)N1CCc2c(sc(NC(=O)C3CC3)c2-c2nc3ccccc3s2)C1,-107.5,-12.0,/,5.5,2.8,8.0,/
SMILES,p47phox inh,Arbovirus anti,Calb biofilm kill,RAM inhibit,Hck-Nef inh,WT yeast gro inh,RAM 5-FOA
CCCCCCN1C=C/C(=C\C=C(C#N)C#N)c2ccccc21,127.8*,-8.7,5.0,16.7*,6.0,46.5,3.6
CC1=C(C(=O)Nc2ccccc2C)C(c2cccs2)NC(=S)N1 (centres undefined),-14.2,3.0,17.4,4.4,6.0,-3.5,/
CCOc1ccc(NS(=O)(=O)c2ccc(NC(=S)NC(=O)CC(C)C)cc2)cc1,-10.6,-32.1,/,12.1*,-2.5,79.5*,2.4
c1ccc2cc(Sc3ncnc4c3oc3ccccc34)ccc2c1,5.0,-3.7,/,13.3*,0.8,16.9,3.8
O=C1CN(C(=O)COC(=O)C2CCN(S(=O)(=O)c3ccccc3C(F)(F)F)CC2)c2ccccc2N1,4.0,1.0,/,1.9,4.8,1.5,/
CSc1ccc(Cl)c(C(=O)OCC(=O)Nc2ccccc2OC(F)F)c1,-20.8,6.3,8.9,15.9*,-21.3,8.8,3.3
CCOC(=O)c1ccc(NC(=O)Nc2ccc3c4c(cccc24)C(=O)N3CC)cc1,3.1,-5.1,/,18.4*,10.2,-13.4,3.6
Cc1cc(C(=O)CSc2nncs2)c(C)n1Cc1ccco1,-3.7,-15.6,-1.6,1.0,22.8,-9.2,/
O=C(COC(=O)c1cc(Cl)ccc1[N+](=O)[O-])NCc1ccc(Cl)cc1Cl,-4.0,5.6,8.5,13.5*,-3.2,61.3*,0.9
COc1ccccc1N1CCN(C(=O)c2oc3ccc(F)cc3c2C)CC1,-13.6,0.5,21.3,-0.8,-1.2,56.6,/
O=C(NCc1ccccc1)c1ccc2c(=O)[nH]c3c(C(=O)NCC4CCCO4)sc(=S)n3c2c1 (centres undefined),-39.4,-15.3,7.8,4.1,30.6,-5.3,/
S=C(Nc1ccccc1)Nc1ccc(Cl)cn1,-8.7,-6.7,14.5,3.0,23.9,14.2,/
Cc1cc(NC(=O)CCSc2ccccc2)ccc1Br,-3.7,5.3,8.8,13.9*,0.5,34.4,1.9
CC1=NN(c2ccccc2)C(=O)/C1=C\c1cc(C)n(C)c1C,-11.5,/,6.8,/,16.7,/,/
Cc1ccc(C2(CCNS(=O)(=O)c3ccc(C)cc3)CCOC(C(C)C)C2)cc1 (centres undefined),-4.1,-7.2,17.0,15.0*,-1.4,52.9,5.4
CC(C)Nc1nc(Oc2ccc(Cl)cc2Cl)cc(C(F)(F)F)n1,-14.9,1.5,/,0.8,1.1,38.0,/
Cc1c(C(=O)N2CCOCC2)sc(NC(=O)Cc2ccccc2)c1C#N,-4.8,0.2,54.4,5.9,21.3,-20.6,/
COc1ccccc1NS(=O)(=O)c1ccc2oc(SCc3ccc(F)cc3)nc2c1,-3.8,7.0,15.2,14.5*,-19.7,38.9,3.1
COc1cc(/C=N/N=C2/NC(=O)C(CC(=O)O)S2)ccc1OCc1ccc(Cl)cc1 (centres undefined),-22.4,-4.2,10.2,0.2,-0.2,-5.3,/
CCOc1[nH]n(-c2ccc(Cl)cc2)c(=O)c1C=Nc1ccc(Cl)cc1,-11.4,7.3,/,5.5,2.7,5.4,/
Cc1cc(C)n(-c2ccc(C(=O)Oc3ccc4c(c3)OCO4)cc2)n1,-0.4,-2.4,/,12.6*,3.1,12.2,3.2

# Screening data: PubChem BioAssay, several laboratories
